Laboratory results from ChEMBL document CHEMBL4673374, “Synthesis of mitochondria-targeted coumarin-3-carboxamide fluorescent derivatives: Inhibiting mitochondrial TrxR2 and cell proliferation on breast cancer cells” (Bioorg Med Chem Lett, 2021).
Calls of active or inactive are those of the source. The rule behind the calls is not given here.

Legend:
MCF-10A = experiment: Cytotoxicity against human MCF-10A cells after 48 hrs by MTT assay; type: cell-based
Summary of the method: (§1)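 MTT viability read after 48 h exposure of three breast cancer lines and non-tumorigenic MCF-10A breast cells; IC50 reported as mean ± SD from at least three independent experiments. Butyl-TPP and tamoxifen run alongside as references. Sulforhodamine B assay used as a cross-check.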

MCF7 = experiment: Cytotoxicity against human MCF7 cells after 48 hrs by MTT assay; type: functional, cell-based; conditions: MCF7, 48 h; summary of the method: as §1
SK-BR-3 = experiment: Cytotoxicity against human SK-BR-3 cells after 48 hrs by MTT assay; type: functional, cell-based; conditions: SK-BR-3, 48 h; summary of the method: as §1
MDA-MB-231 [1] = experiment: Cytotoxicity against human MDA-MB-231 cells after 48 hrs by MTT assay; type: functional, cell-based; conditions: MDA-MB-231, 48 h; summary of the method: as §1
[2] = Drug uptake in human MDA-MB-231 cells assessed as blue fluorescence at 8 uM measured after 0.5 to 1.5 hrs by flow cytometric analysis; type: ADME, cell-based; conditions: mda-mb-231, 8 µM, TDE = time-dependent effect, time 0.5-1.5 hrs
Summary of the method: (§2)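 Uptake read from native blue fluorescence (λex ~420, λem ~475 nm) by flow cytometry as geometric mean intensity. Dose series read after 2 h. Time course run at 8 μM over several durations. Mean ± SD, n = 3.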

[3] = Drug uptake in human MDA-MB-231 cells assessed as blue fluorescence after 2 hrs by flow cytometric analysis; type: ADME, cell-based; conditions: mda-mb-231, 2 h, dose 1-16 µM; summary of the method: as §2
[4] = Stability of compound in methanol-water after 3 days by HPLC-MS analysis; type: physicochemical; conditions: 72 h; time 3 day
MDA-MB-231 [5] = experiment: Inhibition of TrxR activity in human MDA-MB-231 cells at 10 uM incubated for 4 hrs; type: cell-based
Summary of the method: (§3)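 MDA-MB-231 cells treated with 10 μM compound for 4 h. Total-cell and mitochondrial extracts assayed for TrxR activity with a micro oxidized thioredoxin reductase kit. Mean ± SD, n = 3.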

[6] = Drug localization in mitochondria of human MDA-MB-231 cells at 1 uM incubated for 30 mins by MTDR staining based laser confocal microscopic analysis; type: ADME; conditions: mda-mb-231, 0.5 h
MDA-MB-231 [7] = experiment: Induction of apoptosis in human MDA-MB-231 cells assessed as early apoptotic cells at 4 uM incubated for 48 hrs by Annexin V-FITC/PI staining based flow cytometric analysis (reference value: 2.08 %); type: functional
MDA-MB-231 [8] = experiment: Induction of mitochondrial membrane depolarization in human MDA-MB-231 cells at 2 to 8 uM preincubated with BSO for 24 hrs followed by compound addition by flow cytometric analysis; type: functional; conditions: dose 2-8 µM
Summary of the method: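 MDA-MB-231 cells pretreated with 50 μM buthionine sulfoximine for 24 h to deplete GSH, then exposed to compound. Mitochondrial membrane potential determined by flow cytometry. Mean ± SD, n = 3.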

MDA-MB-231 [9] = experiment: Induction of apoptosis in human MDA-MB-231 cells assessed as early apoptotic cells at 2 uM incubated for 48 hrs by Annexin V-FITC/PI staining based flow cytometric analysis (reference value: 2.08 %); type: functional
MDA-MB-231 [10] = experiment: Induction of mitochondrial membrane potential loss in human MDA-MB-231 cells assessed as TMRE low/caspase low cells at 4 uM after 24 hrs by TMRE staining based flow cytometric analysis (reference value: 98.21%); type: functional
[11] = Drug localization in mitochondria of human MDA-MB-231 cells at 1 uM incubated for 30 mins in presence of CCCP by MTDR staining based laser confocal microscopic analysis; type: ADME; conditions: mda-mb-231, 0.5 h
MDA-MB-231 [12] = experiment: Induction of mitochondrial membrane potential loss in human MDA-MB-231 cells assessed as TMRE high cells at 8 uM after 24 hrs by TMRE staining based flow cytometric analysis (reference value: 1.79%); type: functional
MDA-MB-231 [13] = experiment: Induction of mitochondrial membrane potential loss in human MDA-MB-231 cells assessed as TMRE low/caspase low cells at 2 uM after 24 hrs by TMRE staining based flow cytometric analysis (reference value: 98.21%); type: functional
MDA-MB-231 [14] = experiment: Induction of mitochondrial membrane potential loss in human MDA-MB-231 cells after 24 hrs by TMRE staining based flow cytometric analysis; type: functional, cell-based; conditions: dose 2-8 µM
MDA-MB-231 [15] = experiment: Induction of mitochondrial membrane potential loss in human MDA-MB-231 cells assessed as TMRE high cells at 2 uM after 24 hrs by TMRE staining based flow cytometric analysis (reference value: 1.79%); type: functional
MDA-MB-231 [16] = experiment: Inhibition of TrxR activity in human MDA-MB-231 cell mitochondrial extracts at 10 uM incubated for 4 hrs; conditions: Mitochondria; summary of the method: as §3
MDA-MB-231 [17] = experiment: Induction of mitochondrial membrane potential loss in human MDA-MB-231 cells assessed as TMRE low/caspase low cells at 8 uM after 24 hrs by TMRE staining based flow cytometric analysis (reference value: 98.21%); type: functional
MDA-MB-231 [18] = experiment: Down regulation of TrxR expression in human MDA-MB-231 cells incubated for 48 hrs by Western blot analysis; type: functional, cell-based; conditions: dose 2-8 µM
Summary of the method: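 MDA-MB-231 cells exposed at 2, 4 and 8 μM for 48 h. TrxR2 protein detected by Western blot and quantified by gray-value scanning. Mean ± SD, n = 3.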

MDA-MB-231 [19] = experiment: Induction of mitochondrial membrane potential loss in human MDA-MB-231 cells assessed as TMRE high cells at 4 uM after 24 hrs by TMRE staining based flow cytometric analysis (reference value: 1.79%); type: functional
MDA-MB-231 [20] = experiment: Induction of apoptosis in human MDA-MB-231 cells assessed as late apoptotic or necrotic cells at 4 uM incubated for 48 hrs by Annexin V-FITC/PI staining based flow cytometric analysis (reference value: 3.51 %); type: functional
MDA-MB-231 [21] = experiment: Induction of apoptosis in human MDA-MB-231 cells assessed as early apoptotic cells at 8 uM incubated for 48 hrs by Annexin V-FITC/PI staining based flow cytometric analysis (reference value: 2.08 %); type: functional
MDA-MB-231 [22] = experiment: Induction of ROS generation in human MDA-MB-231 cells after 6 hrs by DCFH-DA staining based flow cytometric analysis; type: functional, cell-based
Summary of the method: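 MDA-MB-231 cells treated for 6 h, then intracellular ROS probed with DCFH-DA. Geometric mean fluorescence measured by flow cytometry. Mean ± SD, n = 3.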

MDA-MB-231 [23] = experiment: Induction of cell death in human MDA-MB-231 cells assessed as reduction in cell viability at 2 to 8 uM preincubated with BSO for 24 hrs followed by compound addition and measured after 24 hrs MTT assay; type: functional; conditions: dose 2-8 µM
Summary of the method: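 MDA-MB-231 cells pretreated with buthionine sulfoximine (50 μM, 24 h) to deplete GSH, then exposed to test compound for a further 24 h. Viability read by MTT. Means ± SD, n = 3.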

MDA-MB-231 [24] = experiment: Induction of cell death in human MDA-MB-231 cells assessed as reduction in cell viability preincubated with CsA for 2 hrs followed by compound addition and measured after 48 hrs by MTT assay; type: functional, cell-based
Summary of the method: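 MDA-MB-231 cells pre-incubated 2 h with cyclosporin A (2 and 4 μM), then exposed to compound for 48 h. Viability read by MTT. Mean ± SD, n = 3.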

MDA-MB-231 [25] = experiment: Induction of apoptosis in human MDA-MB-231 cells assessed as late apoptotic or necrotic cells at 2 uM incubated for 48 hrs by Annexin V-FITC/PI staining based flow cytometric analysis (reference value: 3.51 %); type: functional
MDA-MB-231 [26] = experiment: Induction of apoptosis in human MDA-MB-231 cells assessed as late apoptotic or necrotic cells at 8 uM incubated for 48 hrs by Annexin V-FITC/PI staining based flow cytometric analysis (reference value: 3.51 %); type: functional

With `CCCC[P+](c1ccccc1)(c1ccccc1)c1ccccc1` the IC50 (MCF-10A) was > 100 µM, the IC50 (MCF7) was 57.4 µM and the IC50 (SK-BR-3) was > 100 µM. The IC50 (MDA-MB-231 [1]) was > 100 µM.

Work on `CCN(Cc1ccccc1)c1ccc2cc(C(=O)NCCCC[P+](c3ccccc3)(c3ccccc3)c3ccccc3)c(=O)oc2c1` yielded an IC50 (MCF-10A) of 15.1 µM, an IC50 (MCF7) of 4.9 µM and an IC50 (SK-BR-3) of 2.73 µM. It also gave an IC50 (MDA-MB-231 [1]) of 3.73 µM.

In the case of `CCCCNC(=O)c1cc2ccc(N(CC)CC)cc2oc1=O`, the IC50 (MCF-10A) is reported as > 100 µM, the IC50 (MCF7) is reported as > 100 µM and the IC50 (SK-BR-3) is reported as > 100 µM. The IC50 (MDA-MB-231 [1]) was > 100 µM.

For `CCN(CC)c1ccc2cc(C(=O)OCCCC[P+](c3ccccc3)(c3ccccc3)c3ccccc3)c(=O)oc2c1`, the IC50 (MCF-10A) was 83.7 µM, the IC50 (MCF7) was 27.8 µM and the Drug uptake [2] was “Tde”. For the same compound, the Drug uptake [3] was “Dose-dependent effect”, the IC50 (SK-BR-3) was 30.9 µM and the IC50 (MDA-MB-231 [1]) was 29.4 µM. The Stabilty [4] was “Unstable”.

For `CCN(CC)c1ccc2cc(C(=O)NCCCC[P+](c3ccccc3)(c3ccccc3)c3ccccc3)c(=O)oc2c1`, the inhibition (MDA-MB-231 [5]) was “Active”, the Drug uptake [6] was “Active” and the Activity (MDA-MB-231 [7]) was 6.47%. The IC50 (MCF-10A) was 45.3 µM, the Activity (MDA-MB-231 [8]) was 13% and the Activity (MDA-MB-231 [9]) was 1.2%. For the same compound, the Activity (MDA-MB-231 [10]) was 70.55%, the Drug uptake [11] was “Not Active” and the IC50 (MCF7) was 3.26 µM. The Activity (MDA-MB-231 [12]) was 39.37%, the Activity (MDA-MB-231 [13]) was 78.96% and the Drug uptake [2] was “Tde”. The Drug uptake [3] was “Dose-dependent effect”, the Activity (MDA-MB-231 [14]) was “Dose-dependent effect” and the Activity (MDA-MB-231 [15]) was 21.04%. For the same compound, the IC50 (SK-BR-3) was 3.46 µM, the inhibition (MDA-MB-231 [16]) was “Active” and the IC50 (MDA-MB-231 [1]) was 3.03 µM. For the same compound, the Activity (MDA-MB-231 [17]) was 60.63%, the Activity (MDA-MB-231 [18]) was “Active” and the Activity (MDA-MB-231 [19]) was 29.45%. The Activity (MDA-MB-231 [20]) was 24.09%, the Activity (MDA-MB-231 [21]) was 1.89% and the Stabilty [4] was “Stable”. For the same compound, the Activity (MDA-MB-231 [22]) was “Dose-dependent effect”, the Activity (MDA-MB-231 [23]) was 50% and the Activity (MDA-MB-231 [24]) was “inactive”. For the same compound, the Activity (MDA-MB-231 [25]) was 14.69% and the Activity (MDA-MB-231 [26]) was 65.07%.

For `CC/C(=C(\c1ccccc1)c1ccc(OCCN(C)C)cc1)c1ccccc1` [TAMOXIFEN], the IC50 (MCF-10A) was > 50 µM and the IC50 (MCF7) was 15.2 µM.
